ChEMBL document CHEMBL1772951, “Synthesis of some novel benzofuran-2-yl(4,5-dihyro-3,5-substituted diphenylpyrazol-1-yl) methanones and studies on the antiproliferative effects and reversal of multidrug resistance of human MDR1-gene transfected mouse lymphoma cells in vitro” (Eur J Med Chem, 2011)
Values after ≈ are worked out from the molar mass of the structure shown.

What was measured:
[1] = target: ATP-dependent translocase ABCB1 (Homo sapiens, UniProt P08183); experiment: Inhibition of human MDR1 expressed in mouse L5178Y cells assessed as rhodamine 123 accumulation at 20 ug/ml preincubated for 10 mins before rhodamine 123 challenge measured after 20 mins by flow cytometry relative to wild type; format: cell-based
Sequence of ATP-dependent translocase ABCB1 (P08183 whole entry): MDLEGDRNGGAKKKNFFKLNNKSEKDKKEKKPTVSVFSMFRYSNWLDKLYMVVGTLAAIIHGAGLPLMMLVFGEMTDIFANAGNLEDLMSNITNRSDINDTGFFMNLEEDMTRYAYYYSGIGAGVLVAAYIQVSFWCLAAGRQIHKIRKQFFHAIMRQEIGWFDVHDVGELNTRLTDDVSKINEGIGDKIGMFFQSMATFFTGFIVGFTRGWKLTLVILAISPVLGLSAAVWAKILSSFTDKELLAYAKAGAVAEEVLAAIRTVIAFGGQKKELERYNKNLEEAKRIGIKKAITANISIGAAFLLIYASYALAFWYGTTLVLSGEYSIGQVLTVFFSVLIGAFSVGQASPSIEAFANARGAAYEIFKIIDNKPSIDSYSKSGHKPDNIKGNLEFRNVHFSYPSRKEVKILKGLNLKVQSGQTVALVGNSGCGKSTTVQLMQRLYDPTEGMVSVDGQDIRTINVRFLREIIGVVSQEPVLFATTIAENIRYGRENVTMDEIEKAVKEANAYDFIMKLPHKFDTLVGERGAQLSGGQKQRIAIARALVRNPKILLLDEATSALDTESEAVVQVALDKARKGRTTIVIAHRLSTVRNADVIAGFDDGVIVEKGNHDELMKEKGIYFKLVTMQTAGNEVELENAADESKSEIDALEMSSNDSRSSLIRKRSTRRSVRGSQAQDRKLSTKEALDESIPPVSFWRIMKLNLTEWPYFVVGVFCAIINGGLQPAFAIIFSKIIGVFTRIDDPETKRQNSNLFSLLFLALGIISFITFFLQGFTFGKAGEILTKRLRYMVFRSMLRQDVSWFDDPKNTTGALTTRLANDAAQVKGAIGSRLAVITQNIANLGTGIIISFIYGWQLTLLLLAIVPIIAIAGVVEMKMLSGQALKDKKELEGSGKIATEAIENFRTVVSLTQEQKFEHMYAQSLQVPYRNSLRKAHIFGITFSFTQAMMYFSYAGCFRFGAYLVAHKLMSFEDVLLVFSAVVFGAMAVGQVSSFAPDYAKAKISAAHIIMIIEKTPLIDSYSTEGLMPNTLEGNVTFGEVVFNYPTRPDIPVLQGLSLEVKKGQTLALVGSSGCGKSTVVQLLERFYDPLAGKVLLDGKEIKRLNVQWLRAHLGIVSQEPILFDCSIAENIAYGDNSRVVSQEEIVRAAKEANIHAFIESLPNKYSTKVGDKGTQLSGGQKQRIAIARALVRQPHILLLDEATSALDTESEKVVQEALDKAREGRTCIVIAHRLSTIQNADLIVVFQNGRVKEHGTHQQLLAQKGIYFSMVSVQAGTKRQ
How it was run: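 L5178Y cells were transfected with human MDR1 via pHa MDR1/A retrovirus and kept under 60 ng/ml colchicine, alongside parental cells, in McCoy's 5A with 10% horse serum at 37 °C, 5% CO₂. Cells at 2 × 10⁶/ml in serum-free medium got compound for 10 min at room temperature, then rhodamine 123 for 20 min at 37 °C. Cells were washed twice and read by flow cytometry, with verapamil as positive control. FAR = (MDR treated/MDR control)/(parental treated/parental control). One representative experiment, 1 × 10⁴ cells.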

[2] = system: L5178Y MDR1-transfected mouse lymphoma cells (Mus musculus); experiment: Antiproliferative activity against mouse MDR1-transfected L5178Y lymphoma cells after 72 hrs by MTT assay; details: L5178Y MDR1, 72 h

| Structure (SMILES) | RFU [1] | IC50 [2] [µg/mL] |
| --- | --- | --- |
| O=C(c1cc2ccccc2o1)N1N=C(c2ccc(Cl)cc2)CC1c1ccccc1Cl (centres undefined) | 6.02 | 44.8 (≈ 103 µM) |
| O=C(c1cc2ccccc2o1)N1N=C(c2ccc(F)cc2)CC1c1ccc(F)cc1 (centres undefined) | 14.56 | > 50 |
| O=C(c1cc2ccccc2o1)N1N=C(c2ccc(F)cc2)CC1c1ccccc1 (centres undefined) | 15.82 | 11.8 (≈ 30.6 µM) |
| Cc1ccc(C2CC(c3ccccc3)=NN2C(=O)c2cc3ccccc3o2)cc1 (centres undefined) | 7.59 | 16.6 (≈ 43.6 µM) |
| COc1ccc(C2CC(c3ccc(F)cc3)=NN2C(=O)c2cc3ccccc3o2)cc1OC (centres undefined) | 16.22 | > 50 |
| O=C(c1cc2ccccc2o1)N1N=C(c2ccccc2)CC1c1ccc(Cl)cc1 (centres undefined) | 8.34 | 5.13 (≈ 12.8 µM) |
| COc1ccc(C2CC(c3ccccc3)=NN2C(=O)c2cc3ccccc3o2)cc1OC (centres undefined) | 29.9 | 6.89 (≈ 16.2 µM) |
| O=C(c1cc2ccccc2o1)N1N=C(c2ccc(F)cc2)CC1c1ccc([N+](=O)[O-])cc1 (centres undefined) | 12.58 | > 50 |
| COc1ccc(C2CC(c3ccc(Cl)cc3)=NN2C(=O)c2cc3ccccc3o2)cc1 (centres undefined) | 5.85 | 5.74 (≈ 13.3 µM) |
| O=C(c1cc2ccccc2o1)N1N=C(c2ccccc2)CC1c1ccc([N+](=O)[O-])cc1 (centres undefined) | 15.18 | 4.87 (≈ 11.8 µM) |
| O=C(c1cc2ccccc2o1)N1N=C(c2ccc(F)cc2)CC1c1ccc(Cl)cc1 (centres undefined) | 6.96 | > 50 |
| O=C(c1cc2ccccc2o1)N1N=C(c2ccc(F)cc2)CC1c1ccccc1Cl (centres undefined) | 16.94 | 45.2 (≈ 108 µM) |
| O=C(c1cc2ccccc2o1)N1N=C(c2ccc(Cl)cc2)CC1c1ccc(Cl)cc1 (centres undefined) | 2.9 | 8.5 (≈ 19.5 µM) |
| O=C(c1cc2ccccc2o1)N1N=C(c2ccc(Cl)cc2)CC1c1ccc([N+](=O)[O-])cc1 (centres undefined) | 12.61 | 34.1 (≈ 76.5 µM) |
| O=C(c1cc2ccccc2o1)N1N=C(c2ccccc2)CC1c1ccccc1 (centres undefined) | 18.8 | 7.58 (≈ 20.7 µM) |
| O=C(c1cc2ccccc2o1)N1N=C(c2ccccc2)CC1c1ccc(F)cc1 (centres undefined) | 20.06 | 9.94 (≈ 25.8 µM) |
| O=C(c1cc2ccccc2o1)N1N=C(c2ccccc2)CC1c1ccccc1Cl (centres undefined) | 16.1 | 6.22 (≈ 15.5 µM) |
| COc1ccc(C2CC(c3ccc(F)cc3)=NN2C(=O)c2cc3ccccc3o2)cc1 (centres undefined) | 8.72 | 23 (≈ 55.5 µM) |
| COc1ccc(C2CC(c3ccc(Cl)cc3)=NN2C(=O)c2cc3ccccc3o2)cc1OC (centres undefined) | 5.87 | 6.29 (≈ 13.6 µM) |
| COc1ccc(C2CC(c3ccccc3)=NN2C(=O)c2cc3ccccc3o2)cc1 (centres undefined) | 26.77 | 4.57 (≈ 11.5 µM) |
| O=C(c1cc2ccccc2o1)N1N=C(c2ccc(Cl)cc2)CC1c1ccccc1 (centres undefined) | 6.77 | 13.6 (≈ 34 µM) |
| Cc1ccc(C2CC(c3ccc(F)cc3)=NN2C(=O)c2cc3ccccc3o2)cc1 (centres undefined) | 10.52 | > 50 |
